In brackets after ≈: the same amount, converted by molar mass.
Experiments:
Candida parapsilosis = test: Antimicrobial activity against Candida parapsilosis ATCC 22019 after 24 hrs; format: functional; settings: Lodderomyces parapsilosis, ATCC 22019, 24 h
Procedure, shortened: (§1)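 Broth microdilution per NCCLS guidelines in MOPS-buffered RPMI 1640. Starting inoculum was 1-5 × 10^3 cfu/mL, and plates were incubated at 35 °C. MIC was read spectrophotometrically at 492 nm after 24–48 h for yeasts and 72–96 h for mycelial fungi.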

Staphylococcus aureus = test: Antimicrobial activity against Staphylococcus aureus after 24 hrs; format: functional
Procedure, shortened: (§2)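 NCCLS microdilution in Mueller Hinton broth. Strains were grown 24 h on nutrient agar at 37 °C, suspended at about 1.0–2.0 × 10^7 cells/mL (McFarland-matched) in saline with 0.05% Tween 20, then diluted 100 µL into 10 mL medium. Compounds were taken from a 1 mg/mL DMSO stock as twofold dilutions, top final 50 µg/mL. Incubation was 35 °C in a moist, dark chamber, and MIC was read spectrophotometrically at 24 h.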

Sporothrix schenckii = test: Antimicrobial activity against Sporothrix schenckii after 24 hrs; format: functional; procedure, shortened: as §1
Escherichia coli = test: Antimicrobial activity against Escherichia coli after 24 hrs; format: functional; procedure, shortened: as §2
Aspergillus fumigatus = test: Antimicrobial activity against Aspergillus fumigatus after 72 to 96 hrs
[1] = test system: Trichophyton mentagrophytes; test: Antimicrobial activity against Trichophyton mentagrophytes after 72 to 96 hrs
Pseudomonas aeruginosa = test: Antimicrobial activity against Pseudomonas aeruginosa after 24 hrs; format: functional; procedure, shortened: as §2
Candida albicans = test: Antimicrobial activity against Candida albicans after 24 hrs; format: functional; procedure, shortened: as §1
Klebsiella pneumoniae = test: Antimicrobial activity against Klebsiella pneumoniae after 24 hrs; format: functional; procedure, shortened: as §2
Cryptococcus neoformans = test: Antimicrobial activity against Cryptococcus neoformans after 24 hrs; format: functional; procedure, shortened: as §1
[2] = Cytotoxicity against mouse L929 cells assessed as viability at 12.5 to 25 ug/ml after 24 hrs by MTT assay; format: cell-based; settings: read-out: Activity
Procedure, shortened: (§3)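 L929 mouse fibroblasts were grown in RPMI 1640 with 10% FBS at 37 °C under 5% CO2 and seeded at 1.0 × 10^5 cells/mL. At 80% confluence the medium was switched to serum-free RPMI, and cells were exposed 24 h to 0.09–25 µg/mL in twofold steps. After PBS washes, cells got 0.5 mg/mL MTT for 4 h at 37 °C, then DMSO for 30 min at room temperature. Viability was calculated as (A570−A630) relative to untreated cells.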

L929 [3] = test: Cytotoxicity against mouse L929 cells assessed as change in morphology at 6.25 ug/ml after 24 hrs […]; format: cell-based; settings: l929, 24 h
Procedure, shortened: (§4)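 L929 fibroblasts (serum-free RPMI, 37 °C, 5% CO2) were exposed to compound for 24 h, then fixed and stained with Giemsa for 30 min at 37 °C. Excess stain was washed off with PBS, plates were air-dried, and cell morphology was examined under a phase contrast microscope against untreated controls.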

L929 [4] = test: Cytotoxicity against mouse L929 cells assessed as change in cellular morphology at 12.5 to 25 ug/ml after 24 hrs […]; format: cell-based; settings: l929, 24 h; procedure, shortened: as §4
L929 [5] = test: Cytotoxicity against mouse L929 cells at 6.25 ug/ml after 24 hrs by MTT assay; format: cell-based; settings: l929, 24 h; procedure, shortened: as §3

SMILES | MIC (Candida parapsilosis) [µg/mL] | MIC (Staphylococcus aureus) [µg/mL] | MIC (Sporothrix schenckii) [µg/mL] | MIC (Escherichia coli) [µg/mL] | MIC (Aspergillus fumigatus) [µg/mL] | MIC [1] [µg/mL] | MIC (Pseudomonas aeruginosa) [µg/mL] | MIC (Candida albicans) [µg/mL] | MIC (Klebsiella pneumoniae) [µg/mL] | MIC (Cryptococcus neoformans) [µg/mL] | viability at 24 h [2] [%] | Activity (L929 [3]) | Activity (L929 [4]) | Activity (L929 [5])
Clc1ccc(N2COc3ccc4ccccc4c3C2)c(Cl)c1 | > 50 | > 50 | > 50 | > 50 | > 50 | 50 (≈ 151 µM) | > 50 | > 50 | > 50 | > 50 | – | – | – | –
c1ccc2c(c1)CN(CCN1COc3ccccc3C1)CO2 | > 50 | > 50 | 25 (≈ 84.4 µM) | > 50 | 50 (≈ 169 µM) | 25 (≈ 84.4 µM) | > 50 | > 50 | > 50 | 50 (≈ 169 µM) | – | – | – | –
c1ccc2c3c(ccc2c1)OCN(C1CCCCC1)C3 | > 50 | > 50 | 50 (≈ 187 µM) | > 50 | > 50 | 25 (≈ 93.5 µM) | > 50 | 50 (≈ 187 µM) | > 50 | 50 (≈ 187 µM) | – | – | – | –
CC1(C)S[C@@H]2[C@H](NC(=O)[C@H](N)c3ccccc3)C(=O)N2[C@H]1C(=O)O [AMPICILLIN] | – | 0.19 (≈ 0.544 µM) | – | 50 (≈ 143 µM) | – | – | 50 (≈ 143 µM) | – | 0.39 (≈ 1.12 µM) | – | – | – | – | –
Cc1ccc2c(c1)CN(CCN1COc3ccc(C)cc3C1)CO2 | 50 (≈ 154 µM) | > 50 | 12.5 (≈ 38.5 µM) | > 50 | 50 (≈ 154 µM) | 25 (≈ 77.1 µM) | > 50 | 50 (≈ 154 µM) | > 50 | 50 (≈ 154 µM) | – | – | – | –
OC(Cn1cncn1)(Cn1cncn1)c1ccc(F)cc1F [FLUCONAZOLE] | 1 (≈ 3.27 µM) | – | 2 (≈ 6.53 µM) | – | 2 (≈ 6.53 µM) | 1 (≈ 3.27 µM) | – | 0.5 (≈ 1.63 µM) | – | 1 (≈ 3.27 µM) | – | – | – | –
Clc1cc(Cl)c2c(c1)CN(CCN1COc3c(Cl)cc(Cl)cc3C1)CO2 | 50 (≈ 115 µM) | 0.39 (≈ 0.898 µM) | > 50 | > 50 | 50 (≈ 115 µM) | 25 (≈ 57.6 µM) | > 50 | 50 (≈ 115 µM) | 1.56 (≈ 3.59 µM) | 25 (≈ 57.6 µM) | > 90 | Non-toxic | Toxic | Non-toxic
Clc1ccccc1N1COc2c(Cl)ccc(Cl)c2C1 | 50 (≈ 159 µM) | 12.5 (≈ 39.7 µM) | 12.5 (≈ 39.7 µM) | > 50 | 50 (≈ 159 µM) | 12.5 (≈ 39.7 µM) | 50 (≈ 159 µM) | > 50 | 6.25 (≈ 19.9 µM) | 50 (≈ 159 µM) | > 90 | Non-toxic | Toxic | Non-toxic
CC(=O)N1CCN(c2ccc(OCC3COC(Cn4ccnc4)(c4ccc(Cl)cc4Cl)O3)cc2)CC1 (centres undefined) [KETOCONAZOLE] | 0.031 (≈ 0.0583 µM) | – | 0.031 (≈ 0.0583 µM) | – | 2 (≈ 3.76 µM) | 4 (≈ 7.53 µM) | – | 0.002 (≈ 0.00376 µM) | – | 0.001 (≈ 0.00188 µM) | – | – | – | –
Fc1ccc(N2COc3ccc4ccccc4c3C2)cc1 | > 50 | > 50 | 50 (≈ 179 µM) | > 50 | > 50 | 25 (≈ 89.5 µM) | 50 (≈ 179 µM) | > 50 | 50 (≈ 179 µM) | 50 (≈ 179 µM) | – | – | – | –
Cc1ccc(N2COc3ccc(C)cc3C2)cc1 | 50 (≈ 209 µM) | 25 (≈ 104 µM) | 12.5 (≈ 52.2 µM) | 25 (≈ 104 µM) | 50 (≈ 209 µM) | 12.5 (≈ 52.2 µM) | > 50 | 50 (≈ 209 µM) | 50 (≈ 209 µM) | 50 (≈ 209 µM) | – | – | – | –
CCCCN1COc2ccc3ccccc3c2C1 | > 50 | > 50 | 50 (≈ 207 µM) | > 50 | > 50 | 25 (≈ 104 µM) | > 50 | > 50 | > 50 | 50 (≈ 207 µM) | – | – | – | –
Cc1ccc(N2COc3ccc(Cl)cc3C2)cc1 | 25 (≈ 96.3 µM) | 12.5 (≈ 48.1 µM) | 6.25 (≈ 24.1 µM) | 6.25 (≈ 24.1 µM) | 25 (≈ 96.3 µM) | 12.5 (≈ 48.1 µM) | > 50 | 25 (≈ 96.3 µM) | 25 (≈ 96.3 µM) | 50 (≈ 193 µM) | – | – | – | –
CCCCN1COc2ccc(Cl)cc2C1 | > 50 | > 50 | 25 (≈ 111 µM) | > 50 | > 50 | 50 (≈ 222 µM) | > 50 | > 50 | > 50 | > 50 | – | – | – | –
